An excerpt weighted towards active compounds, which were near 2.9% of everything screened.
Apaf1 inhib – inhibitors of human Apaf-1 apoptosome. O14727. reconstituted apoptosome caspase-3 activity, DEVD-Rh110 fluorescence. inhibition, % at 20 µM. 0.71% of 330,000 active; active means inhibition of at least 40% at 20 µM;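 further: plate controls were DMSO wells for no effect and DEVD-CHO caspase inhibitor wells for full effect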
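Material: reconstituted apoptosome with Apaf-1, cytochrome c, caspase-9, procaspase-3, dATP / Buffer or medium: pH 7.5 Hepes buffer with CHAPS, BSA, DTT / Also added: cytochrome c with DEVD-Rh110 / Schedule: compound with Apaf-1, dATP, procaspase-3 30 min, then 50 min reaction, room temperature / Technique: rhodamine 110 fluorescence at Ex 480/Em 540 nm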
ZTA DNA inh – blocks Epstein-Barr virus ZTA, an EBNA-1 counter-screen | P03206 | ZTA-DNA binding, fluorescence polarization | inhibition, % at 11 µM | AID 2234 | 0.15% of 320,000 active; in the data active means inhibition above about 33%
PfM18AAP inh-1 – PfM18AAP enzyme inhibition | recombinant PfM18AAP, H-Glu-NHMec fluorogenic cleavage | inhibition, % at 7.35 µM | 1.2% of 290,000 active | AID 1822;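 active means inhibition above the campaign mean inhibition over all tested compounds plus 3 SD, cut at about 28% in these data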;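 further: 0% = plate median of test compound wells and 100% = 2 mM ZnCl2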
PfG6PD inh – PfG6PD (Plasmodium falciparum) enzyme inhibition. inhibition, % at 20 µM. PfGluPho enzyme, NADPH resazurin-diaphorase fluorescence. AID 504690. 0.78% of 350,000 active;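 active means inhibition reaching at least a set limit at 20 µM in the primary screen, cut at about 59% in these data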;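 further: 0% = DMSO wells with substrate and 100% = DMSO wells lacking glucose-6-phosphate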
UBC13 polyUb – inhibitors of human UBC13 polyubiquitin chain formation | inhibition, % at 20 µM | AID 485273 | P61088 | TR-FRET | 0.47% of 330,000 active; in the data active means inhibition above about 45%, passing the limit was not always enough
Target sequence (P61088 whole entry, looked up): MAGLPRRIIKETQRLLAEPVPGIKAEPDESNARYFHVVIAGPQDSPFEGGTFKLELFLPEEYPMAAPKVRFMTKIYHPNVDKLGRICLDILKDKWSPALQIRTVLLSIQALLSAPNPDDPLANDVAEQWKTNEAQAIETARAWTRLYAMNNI
EBNA-1 inh – blocks EBNA-1 binding to DNA; EBNA-1 DNA binding, fluorescence polarization; inhibition, % at 14.8 µM; 0.34% of 300,000 active; AID 1950; in the data active means inhibition above about 28%
PfM18AAP inh-2 – confirmation of Plasmodium falciparum M18 aspartyl aminopeptidase inhibitors. shares compounds with PfM18AAP inh-1. recombinant PfM18AAP, H-Glu-NHMec fluorogenic cleavage. inhibition, % at 7.35 µM. 28% of 2,400 active;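 active means mean inhibition over replicate wells above the hit cutoff set for the earlier primary screen, cut at about 29% in these data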;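 further: 0% = median of test compound wells and 100% = 2 mM ZnCl2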
CTSL1 counter – Cathepsin L (human) inhibition, confirmation. shares compounds with PfM18AAP inh-1. purified cathepsin L1, Z-Leu-Arg-MCA fluorescence. AID 2178. inhibition, % at 5.96 µM. 2,400 tested, under 10 active;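 active means average inhibition across replicates above the hit cutoff set in the earlier primary screen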;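 further: 0% = median of test compound wells and 100% = Z-Phe-Ala-diazomethylketone 1 µM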
Target sequence (P07711 whole entry, looked up): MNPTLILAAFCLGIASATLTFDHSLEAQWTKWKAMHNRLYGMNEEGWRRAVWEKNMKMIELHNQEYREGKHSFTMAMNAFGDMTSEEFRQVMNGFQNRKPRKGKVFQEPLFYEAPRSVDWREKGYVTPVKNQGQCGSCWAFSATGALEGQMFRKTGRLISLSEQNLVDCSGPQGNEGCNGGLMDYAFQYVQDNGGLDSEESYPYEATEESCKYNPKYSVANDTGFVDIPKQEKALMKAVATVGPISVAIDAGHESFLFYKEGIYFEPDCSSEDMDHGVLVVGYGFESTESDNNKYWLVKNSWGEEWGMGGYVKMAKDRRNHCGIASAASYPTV
The depositor's hits bear a star; . = no result given.

SMILES | Apaf1 inhib | ZTA DNA inh | PfM18AAP inh-1 | PfG6PD inh | UBC13 polyUb | EBNA-1 inh | PfM18AAP inh-2 | CTSL1 counter
CNC(=S)NC(CC(=O)OC)c1ccc2c(c1)OCO2 (stereo unspecified) | -6.8 | -5.3 | -7.0 | -1.3 | 4.4 | 1.9 | . | .
CC(C)CCn1c(=O)c2ccccc2n2c(CCl)nnc12 | -11.5 | 4.0 | -5.2 | -7.9 | -8.0 | -4.8 | . | .
Cc1cc(C)nc(CCNC(=O)c2cc(COc3c(C)cccc3C)on2)n1 | -3.3 | 11.2 | -1.1 | 22.6 | 7.7 | -6.5 | . | .
Cc1csc(NC(=O)C(C)N2C(=O)c3ccccc3S2(=O)=O)n1 (stereo unspecified) | 6.1 | -15.3 | -3.5 | 0.1 | 2.3 | 4.9 | . | .
CCCC[C@@H]1C=C(C(=O)O)[C@H](c2ccc(Cl)c(Cl)c2)N1S(=O)(=O)c1ccc(C)cc1 | 16.1 | . | . | -56.4 | -30.9 | . | . | .
CCCCn1c(SCC(=O)c2ccc(O)c(O)c2)nc2ccsc2c1=O | 11.9 | 12.2 | 37.4* | -37.9 | -6.8 | 3.2 | 27.6 | 3.9
COc1ccc(S(=O)(=O)Nc2ccc(O)c(Sc3ncn[nH]3)c2)cc1 | -29.8 | -2.0 | 53.9* | 10.5 | 5.2 | 5.9 | 40.5* | 1.8
CCCC(=O)C1=C(O)C(C(=O)OC)C(C)(C)CC1=NCCc1ccccc1 (stereo unspecified) | -2.2 | 10.3 | 0.9 | -12.4 | 1.5 | 3.2 | . | .
O=C(Nn1cnnc1)c1ccc(F)c(S(=O)(=O)N2CCCCC2)c1 | -4.5 | 8.2 | 47.5* | -10.2 | 0.5 | 6.0 | 53.4* | 1.6
Cc1ccc(-n2c(O)c(/C=N/n3cnnc3)c3ccccc3c2=O)cc1 | 3.4 | -7.7 | 71.0* | -17.4 | 9.1 | -1.5 | 64.0* | -1.9
CC(C)CCOCC(O)CCC(=O)NNC(=S)Nc1ccccc1 (stereo unspecified) | -2.8 | -1.1 | 8.2 | -9.9 | 1.6 | -2.6 | . | .
Cc1ccc(NC(=S)c2ccc3ccccc3n2)c(C)c1 | -3.6 | -5.0 | 42.1* | 56.3 | -4.7 | 0.1 | -1.4 | 2.4
C/C(=N\Nc1ccc2nncn2n1)c1ccco1 | -20.1 | -12.0 | 44.7* | 2.6 | -1.0 | 7.3 | 19.0 | 1.2
CC1CC(C)CN(S(=O)(=O)c2ccc(NN)nc2)C1 (stereo unspecified) | -18.2 | 0.9 | 45.9* | -6.5 | -6.9 | 5.5 | 33.4* | 0.7
CCOC(=O)c1oc2cc(O)ccc2c(=O)c1-c1ccccc1OC | 4.9 | 2.4 | 3.7 | 0.6 | 7.3 | 2.8 | . | .
COc1cc(/C=C2\NC(=S)N(C)C2=O)ccc1O | 1.2 | -2.2 | 35.7* | 22.9 | -29.9 | 8.5 | 16.3 | 4.2
O=C(NNc1cccc([N+](=O)[O-])c1)/C(=C\c1cccnc1)NC(=O)c1ccccc1 | 3.4 | 12.0 | 46.2* | 13.7 | -15.2 | 4.2 | 10.3 | 1.4
C[C@@H]1CN([C@@H](C)CO)C(=O)CCCn2cc(nn2)CO[C@H]1CN(C)C(=O)c1cc(-c2ccccc2)on1 | . | . | . | -5.5 | . | . | . | .
C/C(=N\NC(=O)c1cccc(N/N=C(\C)c2cc(O)ccc2O)c1)c1cc(O)ccc1O | -5.3 | 11.1 | 40.3* | 25.8 | -15.5 | 8.5 | 42.0* | -3.0
CCN(CC)C(=S)SCC(=O)c1ccccc1 | 13.0 | 19.6 | 0.2 | -4.5 | -4.8 | 2.1 | . | .
CSc1ncnc2c1ncn2CCCN1CCN(c2ncccn2)CC1 | . | . | . | -10.6 | . | . | . | .
CCC(C)(C)n1nnnc1CN(Cc1cc2cc(OC)c(OC)cc2[nH]c1=O)C1CCCC1 | 13.4 | 3.2 | 32.6* | 2.3 | -5.3 | -6.3 | 6.2 | 5.3
Cc1ccc(C(=O)Nn2cnnc2)cc1S(=O)(=O)N1CCOCC1 | -17.7 | -7.3 | 51.2* | -0.2 | -0.1 | -4.5 | 44.3* | -3.6
Oc1ccc(/C=N/n2cnn(Cc3ccccc3Cl)c2=S)c(O)c1 | -10.8 | -4.8 | 38.6* | 35.2 | 18.8 | -6.4 | -12.1 | 0.9
CCCn1c(-c2ccc(F)cc2)n[nH]c1=S | -11.1 | -3.4 | 35.5* | 20.8 | 5.0 | 0.7 | 13.9 | 0.7
CC(Sc1nc(C(C)(C)C)cc(-c2ccccc2)c1C#N)C(=O)Nc1ccccc1 (stereo unspecified) | 1.0 | 3.7 | 33.1* | 45.8 | 2.2 | 11.6 | -18.1 | -0.8

Compound activity from PubChem.
